Holding throughout (conditions): in vivo
For data set [1], the system named is Pancreas. Kind of data set: Biodistribution in male Sprague-Dawley rat pancreas at 5 mg/kg, po administered as single dose measured after 0.5 hrs. In kind it is ADME, organism-based. On the set-up: dose 5 mg/kg, dosed compound name [14C]-apixaban, route oral. The method, boiled down: (§1)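 [14C]apixaban (1.0 mg/mL, 20 μCi/mL) in 0.5% Tween 80 in Labrafil, given by oral gavage at 100 μCi/kg to male rats (225-252 g) fasted overnight through 4 h post-dose. One rat per time point. Carcasses frozen in hexane/dry ice and cut into 40 µm sagittal sections. QWBA read on phosphor plates against [14C]glucose standards, reported as µg eq/g. LLOQ 0.037 µg eq/g.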

Data set [2] concerns Spleen. Kind of data set: Biodistribution in male Sprague-Dawley rat spleen at 5 mg/kg, po administered as single dose measured after 72 hrs. It counts as ADME, organism-based. On the set-up: dose 5 mg/kg, dosed compound name [14C]-apixaban, route oral. The essentials:
(§2)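 Fasted male SD rats (225-252 g) each received one oral gavage dose of [14C]apixaban, 5 mg/kg (100 μCi/kg), in 0.5% Tween 80/Labrafil vehicle. One rat was killed per time point, from 0.5 to 168 h. Frozen carcasses were cut into 40 µm sagittal whole-body sections and read by QWBA phosphor imaging against [14C]glucose calibrants. Results are in µg apixaban eq/g; BLQ <0.037 µg eq/g.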

The test system of data set [3] is Thymus. Description: Biodistribution in male Sprague-Dawley rat thymus at 5 mg/kg, po administered as single dose measured after 72 hrs. Set-up: dose 5 mg/kg, dosed compound name [14C]-apixaban, route oral. In kind it is ADME, organism-based. The method, boiled down: as §2
For data set [4], the system named is Harderian gland. Description: Biodistribution in male Sprague-Dawley rat harderian gland at 5 mg/kg, po administered as single dose measured after 8 hrs. It counts as ADME, organism-based. On the set-up: dose 5 mg/kg, dosed compound name [14C]-apixaban, route oral. The method, boiled down: (§3)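 [¹⁴C]Apixaban given by oral gavage at 5 mg/kg (100 μCi/kg) in 0.5% Tween 80 in Labrafil (1.0 mg/mL dosing solution) to rats fasted overnight through 4 h post-dose. One rat per time point; carcass frozen in hexane/dry ice. Quantitative whole-body autoradiography used 40 µm sagittal sections and a phosphor imaging plate calibrated with [¹⁴C]glucose standards (0.001–6.5 μCi/g). Read-out in µg eq apixaban/g; LLOQ 0.037 μg eq/g.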

Data set [5] concerns Heart. Kind of data set: Biodistribution in male Sprague-Dawley rat heart at 5 mg/kg, po administered as single dose measured after 24 hrs. In kind it is ADME, organism-based. On the set-up: dose 5 mg/kg, dosed compound name [14C]-apixaban, route oral. The method, boiled down:
as §2

The test system of data set [6] is Pancreas. Kind of data set: Biodistribution in female Sprague-Dawley rat pancreas at 5 mg/kg, po administered as single dose measured after 24 hrs. In kind it is ADME, organism-based. On the set-up: dose 5 mg/kg, dosed compound name [14C]-apixaban, route oral. The essentials:
(§4)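 Quantitative whole-body autoradiography was run after a single 5 mg/kg (100 μCi/kg) oral gavage to fasted female or pregnant SD rats, one rat per time point. Carcasses were frozen in hexane/dry ice, and 40 µm sagittal sections were dried at −20°C for at least 48 h. Sections were exposed to a phosphor plate alongside [14C]glucose standards (0.001–6.5 µCi/g). Results are µg eq/g, with LLOQ 0.037 µg eq/g.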

In data set [7] the test system is Spleen. Kind of data set: Biodistribution in female Sprague-Dawley rat spleen at 5 mg/kg, po administered as single dose measured after 8 hrs. It counts as ADME, organism-based. On the set-up: dose 5 mg/kg, dosed compound name [14C]-apixaban, route oral. The essentials: as §3
In data set [8] the test system is Rattus norvegicus. Kind of data set: Biodistribution in male Sprague-Dawley rat bone marrow at 5 mg/kg, po administered as single dose measured after 72 hrs. On the set-up: dose 5 mg/kg, dosed compound name [14C]-apixaban, route oral. It counts as ADME, organism-based. The essentials:
as §2

Data set [9] concerns Muscle tissue. Kind of data set: Biodistribution in male Sprague-Dawley rat muscle at 5 mg/kg, po administered as single dose measured after 1 hr. It counts as ADME, organism-based. Set-up: dose 5 mg/kg, dosed compound name [14C]-apixaban, route oral. The essentials: as §1
For data set [10], the system named is Blood. Kind of data set: Biodistribution in male Sprague-Dawley rat blood at 5 mg/kg, po administered as single dose measured after 4 hrs. It counts as ADME, organism-based. Set-up: dose 5 mg/kg, dosed compound name [14C]-apixaban, route oral. The essentials: as §3
The test system of data set [11] is Rattus norvegicus. Description: Biodistribution in male Sprague-Dawley rat brown fat at 5 mg/kg, po administered as single dose measured after 4 hrs. Set-up: dose 5 mg/kg, dosed compound name [14C]-apixaban, route oral. In kind it is ADME, organism-based, Brown adipose tissue. The essentials: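 Fasted male rats, 225-252 g, received [14C]apixaban by single oral gavage at 100 μCi/kg in 0.5% Tween 80/Labrafil. One rat was killed per time point and the carcass frozen. Tissue radioactivity was quantified by QWBA (40 µm sagittal sections, phosphor plate, [14C]glucose calibration) as µg eq apixaban/g, with LLOQ 0.037 μg eq/g.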

In data set [12] the test system is Rattus norvegicus. Description: Biodistribution in fetal liver of pregnant Sprague-Dawley rat at 5 mg/kg, po administered as single dose measured after 8 hrs. It counts as ADME, organism-based. On the set-up: dose 5 mg/kg, dosed compound name [14C]-apixaban, route oral. The essentials: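 Pregnant SD rats received a single oral gavage of [14C]apixaban at 5 mg/kg (100 μCi/kg; 1.0 mg/mL, 20 μCi/mL in 0.5% Tween 80/Labrafil) after fasting, one dam per time point. Frozen carcasses were cut into 40 µm sagittal sections and read by phosphor-imaging QWBA against [14C]glucose standards. Fetal tissue radioactivity is reported as µg eq/g, with LLOQ 0.037 µg eq/g.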

For data set [13], the system named is Rattus norvegicus. Description: Biodistribution in pregnant Sprague-Dawley rat pituitary gland at 5 mg/kg, po administered as single dose measured after 24 hrs. In kind it is ADME, organism-based. Set-up: dose 5 mg/kg, dosed compound name [14C]-apixaban, route oral. The essentials:
(§5)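 Pregnant SD rats (270-319 g) were fasted overnight and given one oral gavage of 5 mg/kg (100 μCi/kg) in 0.5% Tween 80 in Labrafil. One rat was euthanized per time point (0.5, 1, 4, 8, 24, 48 h) and the carcass frozen. 40 µm sagittal sections were phosphor-imaged against [14C]glucose standards and results reported as µg eq/g; LLOQ 0.037 µg eq/g.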

Data set [14] deals with Blood. Kind of data set: AUC (0 to infinity) in pregnant Sprague-Dawley rat blood at 5 mg/kg, po administered as single dose. In kind it is ADME, organism-based. Set-up: time infinity, dose 5 mg/kg, dosed compound name [14C]-apixaban, route oral.
Data set [15] is described as follows: Drug level in lactating Sprague-Dawley rat milk at 5 mg/kg, po administered as single dose after 24 hrs. In kind it is ADME, organism-based. On the set-up: dose 5 mg/kg, dosed compound name [14C]-apixaban, route oral.
Data set [16] relates to Rattus norvegicus. Description: Biodistribution in pregnant Sprague-Dawley rat bone marrow at 5 mg/kg, po administered as single dose measured after 48 hrs. On the set-up: dose 5 mg/kg, dosed compound name [14C]-apixaban, route oral. In kind it is ADME, organism-based. The method, boiled down:
(§6)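 Fasted pregnant SD rats (n=6, 270-319 g) each received one oral gavage dose of [14C]apixaban, 5 mg/kg (100 μCi/kg), in 0.5% Tween 80/Labrafil. One rat was killed at each of 0.5, 1, 4, 8, 24 and 48 h. Carcasses were frozen in hexane/dry ice, cut into 40 µm sagittal sections, exposed to phosphor plates and quantified against [14C]glucose standards as µg eq/g. LLOQ was 0.037 µg eq/g.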

For data set [17], the system named is Harderian gland. Kind of data set: Biodistribution in pregnant Sprague-Dawley rat harderian gland at 5 mg/kg, po administered as single dose measured after 48 hrs. In kind it is ADME, organism-based. On the set-up: dose 5 mg/kg, dosed compound name [14C]-apixaban, route oral. The essentials: as §6
Data set [18] concerns Thymus. Kind of data set: Biodistribution in pregnant Sprague-Dawley rat thymus at 5 mg/kg, po administered as single dose measured after 48 hrs. Set-up: dose 5 mg/kg, dosed compound name [14C]-apixaban, route oral. In kind it is ADME, organism-based. The essentials:
as §5

The subject of data set [19] is Rattus norvegicus. Description: Biodistribution in fetal liver of pregnant Sprague-Dawley rat at 5 mg/kg, po administered as single dose measured after 48 hrs. It counts as ADME, organism-based. Set-up: dose 5 mg/kg, dosed compound name [14C]-apixaban, route oral. The method, boiled down: as §6
For data set [20], the system named is Heart. Description: Biodistribution in female Sprague-Dawley rat heart at 5 mg/kg, po administered as single dose measured after 72 hrs. In kind it is ADME, organism-based. Set-up: dose 5 mg/kg, dosed compound name [14C]-apixaban, route oral. The method, boiled down:
as §4

For data set [21], the system named is Pancreas. Kind of data set: Biodistribution in female Sprague-Dawley rat pancreas at 5 mg/kg, po administered as single dose measured after 72 hrs. In kind it is ADME, organism-based. Set-up: dose 5 mg/kg, dosed compound name [14C]-apixaban, route oral. The essentials: as §4
The test system of data set [22] is Rattus norvegicus. Description: Biodistribution in female Sprague-Dawley rat salivary gland at 5 mg/kg, po administered as single dose measured after 72 hrs. It counts as ADME, organism-based. Set-up: dose 5 mg/kg, dosed compound name [14C]-apixaban, route oral. The essentials:
as §4

Data set [23] deals with Muscle tissue. Description: Biodistribution in pregnant Sprague-Dawley rat muscle at 5 mg/kg, po administered as single dose measured after 4 hrs. It counts as ADME, organism-based. On the set-up: dose 5 mg/kg, dosed compound name [14C]-apixaban, route oral.
In data set [24] the test system is Rattus norvegicus. Description: Biodistribution in fetal liver of pregnant Sprague-Dawley rat at 5 mg/kg, po administered as single dose measured after 4 hrs. It counts as ADME, organism-based. On the set-up: dose 5 mg/kg, dosed compound name [14C]-apixaban, route oral. The method, boiled down: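 Pregnant rats, 270-319 g and fasted overnight, received [14C]apixaban by oral gavage at 100 μCi/kg in 0.5% Tween 80/Labrafil. One dam per time point was euthanized and frozen in hexane/dry ice. Fetal tissue radioactivity was measured by QWBA on 40 µm sagittal sections calibrated with [14C]glucose standards. Values are in µg eq/g, with LLOQ 0.037 μg eq/g.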

From ChEMBL document CHEMBL3525963, “Tissue distribution and elimination of [14C]apixaban in rats” (Drug Metab Dispos, 2011) come the findings set out here.

Molecules are shown by their SMILES.

For `COc1ccc(-n2nc(C(N)=O)c3c2C(=O)N(c2ccc(N4CCCC[14C]4=O)cc2)CC3)cc1`, the Radiolabel recovery in the data set on Pancreas [1] is 0.47 ugequiv/g; with Spleen [2] it was “Not detected assumed BLQ”; in the data set on Thymus [3], “Not detected assumed BLQ”; in the data set with Harderian gland [4] it was 0.12 ugequiv/g; with Heart [5], “Not detected assumed BLQ”; in the data set on Pancreas [6], “Not detected assumed BLQ”. The Radiolabel recovery is on record as 0.13 ugequiv/g in the data set with Spleen [7]; “Not sampled as not visualised in autoradiograph” in the data set on Rattus norvegicus [8]; 0.43 ugequiv/g with Muscle tissue [9]; 0.6 ugequiv/g in the data set with Blood [10]; 0.53 ugequiv/g with Rattus norvegicus [11]; 0.06 ugequiv/g in the data set on Rattus norvegicus [12]. The Radiolabel recovery result was “Not sampled as not visualised in autoradiograph” in the data set with Rattus norvegicus [13]; 0.31 µg/mL in [15]; “Not detected assumed BLQ” with Rattus norvegicus [16]; “Not detected assumed BLQ” with Harderian gland [17]; “Not detected assumed BLQ” in the data set on Thymus [18]; “Not sampled as not visualised in autoradiograph” in the data set with Rattus norvegicus [19]. The Radiolabel recovery entry in the data set on Heart [20] is recorded as “Not detected assumed BLQ”; in the data set on Pancreas [21] it was “Not sampled as not visualised in autoradiograph”; in the data set with Rattus norvegicus [22], “Not detected assumed BLQ”; in the data set on Muscle tissue [23], 0.5 ugequiv/g; with Rattus norvegicus [24], 0.32 ugequiv/g. The compound further yielded an AUC with Blood [14] of 7200 ngequiv.hr/g.
